According to ChEMBL document CHEMBL1134455, “Synthesis and evaluation of 4-fluoro-8-substituted-2,3,4,5-tetrahydro-1H-2-benzazapines as selective inhibitors of phenylethanolamine N-methyltransferase versus the alpha(2)-adrenoceptor” (J Med Chem, 2001):

Assays:
[1] = Selectivity ratio (alpha2/PNMT)
[2] = biological target: T1, Adrenergic receptor alpha-2 (Rattus norvegicus, UniProt P22086+P19328+P22909); experiment: Binding affinity to alpha-2 adrenergic receptor by displacement of [3H]clonidine; format: protein assay
T1 sequence (P22086 whole entry): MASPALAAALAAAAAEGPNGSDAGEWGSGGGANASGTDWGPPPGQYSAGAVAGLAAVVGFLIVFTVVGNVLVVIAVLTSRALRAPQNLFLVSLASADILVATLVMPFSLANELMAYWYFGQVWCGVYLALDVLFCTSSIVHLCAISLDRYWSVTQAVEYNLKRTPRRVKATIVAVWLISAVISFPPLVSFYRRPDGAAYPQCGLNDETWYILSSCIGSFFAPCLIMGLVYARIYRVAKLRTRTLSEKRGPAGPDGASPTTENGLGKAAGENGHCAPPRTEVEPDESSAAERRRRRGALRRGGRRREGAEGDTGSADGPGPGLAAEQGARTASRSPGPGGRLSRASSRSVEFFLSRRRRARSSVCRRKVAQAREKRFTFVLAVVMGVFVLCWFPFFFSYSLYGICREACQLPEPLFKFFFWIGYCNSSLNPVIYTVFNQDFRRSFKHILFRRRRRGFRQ
T1 sequence (P19328 whole entry): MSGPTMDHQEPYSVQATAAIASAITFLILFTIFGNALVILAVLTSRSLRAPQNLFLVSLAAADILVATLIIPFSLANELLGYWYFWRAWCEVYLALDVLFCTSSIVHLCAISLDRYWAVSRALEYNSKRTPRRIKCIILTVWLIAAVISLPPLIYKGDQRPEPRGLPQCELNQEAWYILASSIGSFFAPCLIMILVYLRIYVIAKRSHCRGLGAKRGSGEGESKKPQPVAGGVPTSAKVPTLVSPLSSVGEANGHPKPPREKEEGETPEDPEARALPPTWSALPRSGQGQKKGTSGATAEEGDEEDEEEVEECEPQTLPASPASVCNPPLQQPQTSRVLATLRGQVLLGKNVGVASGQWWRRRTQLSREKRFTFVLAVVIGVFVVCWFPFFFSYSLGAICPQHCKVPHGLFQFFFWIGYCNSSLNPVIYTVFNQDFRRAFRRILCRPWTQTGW
T1 sequence (P22909 whole entry): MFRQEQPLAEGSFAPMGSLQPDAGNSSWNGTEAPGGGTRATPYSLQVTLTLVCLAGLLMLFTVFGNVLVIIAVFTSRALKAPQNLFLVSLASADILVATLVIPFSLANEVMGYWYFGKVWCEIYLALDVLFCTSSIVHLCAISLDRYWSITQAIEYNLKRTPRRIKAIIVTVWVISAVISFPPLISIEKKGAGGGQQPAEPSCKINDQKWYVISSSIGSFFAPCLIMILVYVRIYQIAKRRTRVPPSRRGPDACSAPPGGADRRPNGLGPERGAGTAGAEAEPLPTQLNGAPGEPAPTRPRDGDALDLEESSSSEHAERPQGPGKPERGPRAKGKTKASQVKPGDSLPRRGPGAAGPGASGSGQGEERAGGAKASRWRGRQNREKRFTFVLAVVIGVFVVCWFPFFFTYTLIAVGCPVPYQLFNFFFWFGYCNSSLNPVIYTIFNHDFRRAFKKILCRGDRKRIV
How it was run: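 Male Sprague Dawley rat cortex homogenized, washed thrice by centrifugation in 50 mM Tris/HCl pH 7.7. Incubated with [3H]clonidine (final 2.0 nM) and varied inhibitor concentrations, 25 °C 30 min; GF/B filtration, scintillation counting. Nonspecific binding with 2 uM phentolamine. IC50 by log-probit analysis, converted to Ki via Cheng–Prusoff (Hill coefficients near one).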

[3] = biological target: T2, Phenylethanolamine N-methyltransferase (Bos taurus, UniProt P10938); experiment: Ability to inhibit phenylethanolamine N-methyl-transferase (PNMT)
T2 sequence (P10938 whole entry): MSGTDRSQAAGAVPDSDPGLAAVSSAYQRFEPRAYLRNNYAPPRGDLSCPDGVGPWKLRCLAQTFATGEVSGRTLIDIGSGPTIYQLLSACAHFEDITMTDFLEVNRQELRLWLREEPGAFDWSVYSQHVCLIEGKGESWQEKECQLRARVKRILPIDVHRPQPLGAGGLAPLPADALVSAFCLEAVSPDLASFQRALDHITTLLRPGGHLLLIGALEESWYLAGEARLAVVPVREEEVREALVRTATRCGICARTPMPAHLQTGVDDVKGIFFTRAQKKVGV

COc1ccc2c3c([nH]c2c1)C=NCC3
Selectivity [1]: 4.4

FC1CNCc2ccccc2C1 (stereo not given)
Ki [2]: 93 µM
Selectivity [1]: 47
Ki [3]: 2 µM

O=[N+]([O-])c1ccc2c(c1)CNCC(O)C2 (stereo not given)
Ki [2]: 680 µM
Selectivity [1]: 130
Ki [3]: 5.3 µM

Clc1ccc2c(c1Cl)CNCC2
Selectivity [1]: 0.095

FCC1Cc2ccc(Br)cc2CN1 (stereo not given)
Selectivity [1]: 10

FC1CNCc2cc(Br)ccc2C1 (stereo not given)
Ki [2]: 49 µM
Selectivity [1]: 130
Ki [3]: 0.39 µM

N#Cc1ccc2c(c1)CNC(CF)C2 (stereo not given)
Selectivity [1]: 420

O=[N+]([O-])c1ccc2c(c1)CNCC2CF (stereo not given)
Ki [2]: 35 µM
Selectivity [1]: 17
Ki [3]: 2.1 µM

N#Cc1ccc2c(c1)CNCC(F)C2 (stereo not given)
Ki [2]: 100 µM
Selectivity [1]: 77
Ki [3]: 1.3 µM

NS(=O)(=O)c1ccc2c(c1)CNC(CF)C2 (stereo not given)
Selectivity [1]: 1000

O=[N+]([O-])c1ccc2c(c1)CNCC(F)C2 (stereo not given)
Ki [2]: 510 µM
Selectivity [1]: 940
Ki [3]: 0.54 µM

O=[N+]([O-])c1ccc2c(c1)CNC(CF)C2 (stereo not given)
Selectivity [1]: 140

NS(=O)(=O)c1ccc2c(c1)CNC(CO)C2 (stereo not given)
Selectivity [1]: 4100
